The record followed here is PubChem BioAssay AID1216 (Sanford-Burnham Center for Chemical Genomics, 2008).

The structures appear in SMILES notation. About 660 (0.35%) of roughly 190,000 compounds were called active. What follows is part of a selection rich in actives, with near analogues and random picks from the rest. Unmarked numbers belong to inactive results.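 The calls were made as follows: active = activation factor of 2 or more at 20 µM; inactive = the rest.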

Mannose-6-phosphate isomerase (Homo sapiens), sequence (P34949 whole entry, looked up): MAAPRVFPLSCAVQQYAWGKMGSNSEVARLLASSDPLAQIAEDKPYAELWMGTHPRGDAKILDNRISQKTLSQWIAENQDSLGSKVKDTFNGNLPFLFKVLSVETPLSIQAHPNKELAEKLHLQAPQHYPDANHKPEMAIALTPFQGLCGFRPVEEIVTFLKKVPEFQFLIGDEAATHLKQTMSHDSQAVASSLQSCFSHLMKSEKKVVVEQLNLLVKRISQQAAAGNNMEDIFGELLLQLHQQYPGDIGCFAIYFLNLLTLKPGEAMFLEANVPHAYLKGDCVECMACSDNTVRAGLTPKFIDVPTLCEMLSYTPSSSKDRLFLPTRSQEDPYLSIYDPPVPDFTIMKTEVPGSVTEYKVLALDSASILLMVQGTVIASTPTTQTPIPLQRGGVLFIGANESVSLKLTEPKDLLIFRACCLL

The experiment concerns the target Mannose-6-phosphate isomerase (Homo sapiens) (UniProt P34949). Nature of the experiment: human PMI activators, high substrate, primary screen, biochemical, fluorescence intensity, near-saturating mannose 6-phosphate (AID 1216). The conditions noted are these: coupled PMI enzyme assay, resazurin fluorescence, 20 min; at 20 µM; stronger effect = higher value; 1 = untreated enzyme, 0 = substrate-free blank. An outline of the steps:
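Test system: human phosphomannose isomerase with PGI, G6PDH, diaphorase coupling enzymes / Doses: 20 µM compound, 1% DMSO / Times: enzyme reaction with compound 20 min at room temperature / Measured by: Diaphorase-driven resazurin-to-resorufin fluorescence, excitation 544, emission 590 nm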
(Alamar Blue is a resazurin reagent that responds to reducing activity.)
On to `COc1ccccc1N(C)S(=O)(=O)c1ccc(Cl)c(C(=O)N2CCC(C(N)=O)CC2)c1`, for which the activation factor was 1.1.
The figure for `COc1ccc(NC(=S)SC)cc1OC` is 0.7.
Next, `COCCCNC(=S)NC(=O)c1ccc([N+](=O)[O-])cc1`: 0.9.
The figure for `CCN(CC)S(=O)(=O)c1cc([N+](=O)[O-])ccc1N=Nc1c(O)n(C)c2ccccc12` is 1.1; for `CCN(CC)C(=O)C(=O)Nc1cccc(Br)c1` it is 0.9; for `CCN(CC)CCN1C(=O)C(=O)/C(=C(/O)c2ccc(OC)c(OC)c2)C1c1ccccn1` (centres undefined) it is 1.2.
In the case of `Cc1cccc(C)c1NC(=O)CNC(=O)Cc1ccc(Br)cc1`, the activation factor is 1.
The figure for `c1ccc(Nc2n[nH]nc2-c2ccccc2)cc1` is 0.9; for `CCN(CC)CC1(O)CCN(C(=O)c2ccc(Cl)c(Cl)c2)CC1` it is 0.9; for `Cn1cccc1/C=N/NC(=O)c1ccc(OC(F)(F)C(F)F)cc1` it is 0.9.
Take `CO/N=C/c1cn(-c2ccc(Cl)cc2)nn1`: the activation factor is 1.
The figure for `O=C(Nc1ccccc1N1CCN(C(=O)c2ccccc2)CC1)c1ccc2c(c1)OCO2` is 0.9; for `COc1ccc(C2CC(c3cccs3)=NN2C(=O)CSc2nncs2)cc1OC` (centres undefined) it is 1.
Next, `N/C(=N\OS(=O)(=O)c1cccc([N+](=O)[O-])c1)c1ccncc1`: 1.
As to `COCCn1c(C)cc(C2=NNC(=Nc3ccc(F)cc3)SC2)c1C`, the activation factor was 1.3.
As to `Cc1cc(C(=O)N/N=C/c2ccc(N3CCOCC3)cc2)c(C)o1`, the activation factor is 1.1.
`CCOc1cc(N2CCOCC2)c(OCC)cc1NC(=O)c1ccc(C)s1`: the activation factor was 0.7.
Next, `CC(C)(C)C(=O)c1cnc(Nc2ccccc2)s1`: 1; `O=C(NN=C1CCC(=NNC(=O)c2cccnc2)CC1)c1cccnc1`: 2 (active).
On to `CC1(C)OC(=O)C(=CSc2ccc(C(C)(C)C)cc2)C(=O)O1`, for which the activation factor is 1.1.
Turning to `COC(=O)Cc1cc(=O)n(-c2nc3ccccc3s2)[nH]1`, the activation factor was 2 (active).
Take `Cc1nccn1CCC1CCCCN1C(=O)CCc1nnc(-c2ccsc2)o1` (centres undefined): the activation factor was 0.9.
Next, `Cc1ccccc1N/N=C/c1ccc(N2CCOCC2)cc1`: 2.4 (active).
The figure for `CC(C)(C)c1ccc(/C=C/C(=O)Nc2ncccn2)cc1` is 0.8.
`Cn1cnnc1Sc1ccc(S(C)(=O)=O)cc1[N+](=O)[O-]`: the activation factor is 0.9.
On to `Cc1ccc(N=C2NC(=O)/C(=C/C=C/c3ccco3)S2)cc1C`, for which the activation factor is 2 (active).
Regarding `CCCCN=C1C([N+](=O)[O-])=CC=C2C1=NC1(CCCCC1)N2O`, the activation factor is 0.5.
Turning to `CCOC(=O)/C(=N\Nc1cc(Cl)ccc1Cl)N1CCN(C)CC1`, the activation factor was 1.
For `O=C(Nc1ccccc1)c1cc2ccccc2[nH]1`, the activation factor was 0.9.
